The structures appear in SMILES notation. Bounds are passed on as bounds.

Assay [1] concerns the target Poly [ADP-ribose] polymerase 1 (Homo sapiens, UniProt P09874). Nature of the assay: Inhibition of PARP-1 (unknown origin) assessed as incorporation of biotinylated poly (ADP-ribose) onto histone protein after 60 mins by TACS-Sapphire substarte-based colorimetric analysis.
The target in assay [2] is T1, Dihydroorotate dehydrogenase (quinone), mitochondrial (Homo sapiens, UniProt Q02127). Nature of the assay: Inhibition of DHODH (unknown origin) using L-DHO, DUQ, DCIP as substrate at 10 uM preincubated for 30 mins followed by substrate addition measured after 20 mins by multilabel plate reader analysis relative to control. The method in brief:
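Single-concentration screen at 10 µM. DHODH (25 ng) was preincubated with compound for 30 min at room temperature in 50 mM Tris-HCl, 150 mM KCl, 0.8% Triton, pH 8.0, with 1% DMSO final. The reaction was started with a substrate mix of 20 mM L-DHO, 2 mM DUQ and 2 mM DCIP (added-mix concentrations). DCIP reduction was followed as the drop in A610, read from 20 min, every 10 min for 1 h.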

Assay [3] concerns the target T1, Dihydroorotate dehydrogenase (quinone), mitochondrial. The experiment in a line: Inhibition of DHODH (unknown origin) using L-DHO, DUQ, DCIP as substrate preincubated for 30 mins followed by substrate addition measured after 20 mins by multilabel plate reader analysis.
Assay [4] has the same target. The experiment in a line: Inhibition of human DHODH using L-DHO, DUQ, DCIP as substrate preincubated for 30 mins followed by substrate addition measured after 20 mins.
Assay [5] shares this target. The experiment in a line: Inhibition of DHODH (unknown origin) using L-DHO, DUQ, DCIP as substrate at 1 uM preincubated for 30 mins followed by substrate addition measured after 20 mins by multilabel plate reader analysis relative to control.

Poly [ADP-ribose] polymerase 1, sequence (P09874 whole entry): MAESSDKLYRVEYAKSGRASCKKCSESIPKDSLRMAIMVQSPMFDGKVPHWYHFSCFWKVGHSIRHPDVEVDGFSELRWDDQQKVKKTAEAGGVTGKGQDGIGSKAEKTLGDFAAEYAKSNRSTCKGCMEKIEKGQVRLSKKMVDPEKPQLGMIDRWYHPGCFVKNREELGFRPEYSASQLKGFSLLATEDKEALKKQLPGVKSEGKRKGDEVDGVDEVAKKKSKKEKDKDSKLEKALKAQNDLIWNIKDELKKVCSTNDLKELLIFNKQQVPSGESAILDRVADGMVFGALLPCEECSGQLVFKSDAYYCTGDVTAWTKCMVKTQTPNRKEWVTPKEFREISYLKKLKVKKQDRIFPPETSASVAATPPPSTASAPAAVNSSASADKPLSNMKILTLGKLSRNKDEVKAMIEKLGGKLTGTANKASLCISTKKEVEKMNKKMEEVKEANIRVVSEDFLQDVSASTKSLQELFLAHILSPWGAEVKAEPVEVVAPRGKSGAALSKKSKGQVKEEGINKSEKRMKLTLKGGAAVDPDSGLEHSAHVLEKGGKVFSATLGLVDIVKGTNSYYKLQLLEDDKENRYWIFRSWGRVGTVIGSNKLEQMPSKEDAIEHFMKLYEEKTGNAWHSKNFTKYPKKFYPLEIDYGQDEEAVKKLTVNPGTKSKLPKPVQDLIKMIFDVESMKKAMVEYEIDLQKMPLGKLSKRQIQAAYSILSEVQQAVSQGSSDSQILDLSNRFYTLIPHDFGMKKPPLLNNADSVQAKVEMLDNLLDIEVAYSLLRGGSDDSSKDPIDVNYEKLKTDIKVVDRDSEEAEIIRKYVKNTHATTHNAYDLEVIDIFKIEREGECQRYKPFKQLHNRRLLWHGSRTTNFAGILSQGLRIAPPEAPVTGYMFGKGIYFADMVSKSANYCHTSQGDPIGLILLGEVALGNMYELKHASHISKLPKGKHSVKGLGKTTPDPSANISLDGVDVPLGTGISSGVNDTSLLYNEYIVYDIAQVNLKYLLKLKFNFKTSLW
T1 sequence (Q02127 whole entry): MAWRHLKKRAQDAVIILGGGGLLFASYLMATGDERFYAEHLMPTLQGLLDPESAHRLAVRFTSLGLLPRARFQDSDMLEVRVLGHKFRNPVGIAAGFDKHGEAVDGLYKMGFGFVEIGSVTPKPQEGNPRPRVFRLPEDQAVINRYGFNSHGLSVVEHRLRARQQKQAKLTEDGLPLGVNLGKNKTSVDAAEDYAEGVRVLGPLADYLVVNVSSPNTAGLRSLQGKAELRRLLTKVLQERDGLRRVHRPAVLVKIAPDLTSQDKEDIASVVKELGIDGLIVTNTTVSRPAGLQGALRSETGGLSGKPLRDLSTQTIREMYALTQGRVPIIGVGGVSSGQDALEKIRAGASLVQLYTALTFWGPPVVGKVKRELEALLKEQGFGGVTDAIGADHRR

What is called IC50 is the midpoint of a concentration-inhibition curve. On to `NC(=O)c1cccc2[nH]c(-c3ccc(-c4ccc(C(=O)N5CCCC5)cc4)cc3)nc12`, for which the IC50 in assay [1] was found to be 310 nM. For orientation: inhibition means the drop in the measured response relative to a control, in per cent. The low end stands for a response near the control, the high end for a response far below the control. Take `CCC(=O)Nc1ccc(-c2ccc(-c3nc4c(C(N)=O)cc(F)cc4[nH]3)cc2)cc1`: in assay [1], the IC50 turned out to be 1720 nM. Also, the inhibition in assay [2] is < 15%. Turning to `CC(=O)Nc1ccccc1COc1ccc(-c2ccc(-c3nc4c(C(=O)O)cc(C)cc4[nH]3)cc2)cc1`, the IC50 was 10600 nM in assay [1] and 300 nM in assay [3]. For the compound `CC(=O)Nc1ccc(-c2ccc(-c3nc4c(C(N)=O)cccc4[nH]3)cc2)cn1`, the IC50 in assay [1] is 49 nM.

Consider `O=C(O)c1cccc2[nH]c(-c3ccc(-c4ccccc4)cc3)nc12`, for which, in assay [4], 750 nM corresponded to half-maximal inhibition (IC50).

For the compound `NC(=O)c1cccc2[nH]c(-c3ccc(-c4ccccc4)cc3)nc12`, the 50% inhibitory concentration (IC50) in assay [1] amounted to 710 nM; in assay [3] it was 9800 nM. As to `NC(=O)c1cccc2[nH]c(-c3ccc(-c4ccc(C(=O)N5CCCC5)nc4)cc3)nc12`, in assay [1], the IC50 was 12 nM. Moreover, the inhibition in assay [2] was < 15%. For the compound `COc1cc(-c2ccc(-c3nc4c(C(N)=O)cc(F)cc4[nH]3)c(F)c2)ccc1NC(=O)C1CC1`, in assay [1], the IC50 came out at 980 nM. In the case of `CC(=O)Nc1ccccc1-c1ccc(-c2nc3c(C(N)=O)cccc3[nH]2)cc1`, the IC50 in assay [1] amounted to 140 nM. Take `NC(=O)c1cccc2[nH]c(-c3ccc(-c4ccc(OCCCN5CCCCC5)cc4)cc3)nc12`: in assay [1], the IC50 worked out at 2280 nM. For the same compound, the inhibition in assay [2] was < 15%. In the case of `COc1cc(-c2ccc(-c3nc4c(C(N)=O)cc(F)cc4[nH]3)cc2)ccc1NC(=O)C1CC1`, the IC50 in assay [1] was determined as 5960 nM. The inhibition in assay [2] is < 15%. `CC(=O)Nc1cccc(COc2ccc(-c3ccc(-c4nc5c(C(=O)O)cc(C)cc5[nH]4)cc3)cc2)c1` displayed an IC50 in assay [3] of 28 nM.

Take `CC(=O)Nc1ccc(-c2ccc(-c3nc4c(C(=O)O)cc(C)cc4[nH]3)cc2)cc1`: in assay [3], the IC50 amounted to 210 nM. The same measure, in the same setting: as for `Cc1cc(C(N)=O)c2nc(-c3ccc(-c4ccccc4)cc3)[nH]c2c1`, the figure is 7800 nM; as for `CC(=O)Nc1ccc(COc2ccc(-c3ccc(-c4nc5c(C(=O)O)cc(C)cc5[nH]4)cc3)cc2)cc1`, 13 nM. As for `NC(=O)c1cccc2[nH]c(-c3ccc(-c4ccc(OCCN5CCCCC5)cc4)cc3)nc12`, the half-maximal inhibitory concentration (IC50) in assay [1] was 720 nM. With `COc1ccc(-c2nc3c(C(N)=O)cccc3[nH]2)cc1`, the inhibition in assay [2] was < 15%. The same measure, in the same setting: the value for `Cc1cc(C(N)=O)c2nc(-c3ccc(-c4ccc(C(=O)N5CCCC5)cc4)cc3)[nH]c2c1` was < 15%; that for `Cc1cc(C(N)=O)c2nc(-c3ccc(C(F)(F)F)cc3)[nH]c2c1` was < 15%. For `COc1ccc(-c2nc3c(C(N)=O)cc(C)cc3[nH]2)cc1`, in assay [2], the inhibition was < 15%. Turning to `Cc1cc(C(N)=O)c2nc(-c3ccc(C#N)cc3)[nH]c2c1`, the inhibition in assay [2] was < 15%.

Take `NC(=O)c1cccc2[nH]c(-c3ccc(-c4cncc(C(=O)N5CCCC5)c4)cc3)nc12`: the IC50 in assay [1] was 29 nM. As to `CC(=O)Nc1cccc(-c2ccc(-c3nc4c(C(N)=O)cccc4[nH]3)cc2)c1`, the IC50 in assay [1] is 460 nM. In addition, the inhibition in assay [5] was 45%. In the case of `NC(=O)c1cccc2[nH]c(-c3ccc(-c4cncc(CN5CCCC5)c4)cc3)nc12`, in assay [1], the IC50 was found to be 61 nM.

`CC(=O)Nc1cccc(-c2ccc(-c3nc4c(C(=O)O)cc(C)cc4[nH]3)cc2)c1` registered an IC50 in assay [3] of 1380 nM. `NC(=O)c1cccc2[nH]c(-c3ccc(-c4ccc(N)nc4)cc3)nc12`: in assay [1], the IC50 stood at 32 nM. As for `NC(=O)c1cc(F)cc2[nH]c(-c3ccc(-c4ccc(NC(=O)C5CC5)cc4F)cc3F)nc12`, in assay [1], the IC50 came out at 84 nM. As to `NC(=O)c1cc(F)cc2[nH]c(-c3ccc(-c4cccc(NC(=O)C5CC5)c4)cc3F)nc12`, the IC50 in assay [1] is 1280 nM. On to `NC(=O)c1cccc2[nH]c(-c3ccc(C(F)(F)F)cc3)nc12`, for which, in assay [2], the inhibition was < 15%.

These data come from ChEMBL document CHEMBL3593177, “Benzimidazole derivatives as potential dual inhibitors for PARP-1 and DHODH” (Bioorg Med Chem, 2015).
